What was measured:
Mus musculus = experiment: Effective dose that induced platform sedation after subcutaneous administration in mice; format: functional; conditions: sc
How it was run: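 Mice screened first for baseline latency to step fully off a slightly raised platform (11 × 8 × 3 cm); animals with baseline >15 s excluded. Drug or vehicle (20% aqueous creamaphor) given s.c. at back of neck; latency retested 20 min later, 30 s cut-off. % sedation = (test − baseline)/(30 s − baseline) × 100; ED50 from dose–response.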

Rattus norvegicus = experiment: In vivo inhibition of formalin induced flinching after intra paw dosing of compound at 300 ug

| Structure (SMILES) | ED50 (Mus musculus) | Inhibition (Rattus norvegicus) |
| --- | --- | --- |
| CN(C(=O)Cc1ccc(C(F)(F)F)cc1)[C@H](CN1CCCC1)c1cccc(NC(=O)CCC(=O)O)c1 | 47 mg/kg | 73% |
| CN(C(=O)Cc1ccc(C(F)(F)F)cc1)[C@H](CN1CCCC1)c1cccc(NS(N)(=O)=O)c1 | 13 mg/kg | 73% |
| CN(C(=O)Cc1ccc(C(F)(F)F)cc1)[C@H](CN1CCCC1)c1cccc(NS(C)(=O)=O)c1 | 89 mg/kg | 77% |
| CN(C(=O)Cc1ccc(C(F)(F)F)cc1)[C@H](CN1CCCC1)c1ccccc1 | 0.13 mg/kg | 92% |
| COc1cccc(C(CN2CCCC2)N(C)C(=O)Cc2ccc(C(F)(F)F)cc2)c1 (racemic) |  | 99% |
| CN(C(=O)Cc1ccc(C(F)(F)F)cc1)C(CN1CCCC1)c1cccc(O)c1 (racemic) |  | 99% |
| CN(C(=O)Cc1ccc(C(F)(F)F)cc1)C(CN1CCCC1)c1cccc(OCC(=O)O)c1 (racemic) | > 300 mg/kg | 93% |
| CN(C(=O)Cc1ccc(C(F)(F)F)cc1)C(CN1CCCC1)c1cccc(OCC(=O)OC(C)(C)C)c1 (racemic) | 140 mg/kg | 84% |
| CN(C(=O)Cc1ccc(Cl)c(Cl)c1)C(CN1CCCC1)c1cccc(OCC(=O)O)c1 (stereo not given) [ICI-204448] | 5.2 mg/kg |  |

— ChEMBL document CHEMBL1144321, “Synthesis and evaluation of novel peripherally restricted kappa-opioid receptor agonists” (Bioorg Med Chem Lett, 2005)
